Assay results from different studies.
Protocols differ between the studies behind these lines.
PIK3CG: Phosphatidylinositol 4,5-bisphosphate 3-kinase catalytic subunit gamma isoform (PIK3CG, Homo sapiens, UniProt P48736)
Inositol-tetrakisphosphate 1-kinase: Inositol-tetrakisphosphate 1-kinase (Homo sapiens, UniProt Q13572)
PTGS2: Prostaglandin G/H synthase 2 (PTGS2, Homo sapiens, UniProt P35354)
CHRM3: Muscarinic acetylcholine receptor M3 (CHRM3, Homo sapiens, UniProt P20309)

| Structure (SMILES) | target | test | conditions | IC50 [µM] |
| --- | --- | --- | --- | --- |
| O=C1C(=Nc2ccccc2I)c2ccccc2N1Cc1ccc(Br)cc1 | PIK3CG | enzyme activity, inhibitor, ADP detection | – | 0.0058 |
| CN(C)C(=O)c1cc2cnc(Nc3ccc4c(=O)cc(N5CCNCC5)oc4c3)nc2n1C1CCCC1 | PIK3CG | enzyme activity, inhibitor, radiometric | – | 6.93 |
| Nc1ncnc2c1ncn2[C@@H]1O[C@H](CO)C[C@H]1O | Inositol-tetrakisphosphate 1-kinase | enzyme activity, inhibitor, ADP detection | – | 2.4 |
| CN(C)C(=O)c1cc2cnc(Nc3ccc(-c4cccc5c(=O)cc(N6CCOCC6)oc45)c(F)c3)nc2n1C1CCCC1 | PIK3CG | enzyme activity, inhibitor, radiometric | – | > 10 |
| COc1ccc(C=NNC(=O)c2cc(-c3ccccc3)n(-c3ccc(S(N)(=O)=O)cc3)n2)cc1OC | PTGS2 | enzyme activity, inhibitor | – | 4.61 |
| CCc1ccc(N=C2C(=O)Nc3ccccc32)cc1 | PIK3CG | enzyme activity, inhibitor, ADP detection | – | 0.0934 |
| CN(C)C(=O)c1cc2cnc(Nc3cc(C(F)(F)F)c(-c4cccc5c(=O)cc(N6CCOCC6)oc45)cn3)nc2n1C1CCCC1 | PIK3CG | enzyme activity, inhibitor, radiometric | – | > 10 |
| c1ccc(COc2[nH]cnc3ncnc2-3)cc1 | Inositol-tetrakisphosphate 1-kinase | enzyme activity, inhibitor, ADP detection | – | 2.9 |
| O=C(CCNC(=O)CNC(=O)CC(c1ccccc1)(c1ccccc1)c1ccccc1)NC[C@@H]1CCCN(Cc2ccc(F)nc2)C1 | CHRM3 | ligand displacement, radioligand | cell membranes | 8.2 |
| NC(=O)C1CN(C(=O)CCl)c2ccccc2O1 (stereo not drawn) | Creatine kinase U-type, mitochondrial (CKMT1A, Homo sapiens, UniProt P12532) | enzyme activity, inhibitor, ADP detection | pH 8.5 | 3 |
| NS(=O)(=O)c1ccc(-n2nc(C(=O)NN=Cc3ccc(O)cc3)cc2-c2ccccc2)cc1 | PTGS2 | enzyme activity, inhibitor | – | 1.42 |
| COc1cc(NC(=O)c2cnn(-c3ccc([N+](=O)[O-])cc3)c2C(F)(F)F)cc(OC)c1OC | PTGS2 | enzyme activity, inhibitor | – | 4.82 |
| CC(C)c1cccc(C(C)C)c1N=C1C(=O)N(Cc2ccccc2)c2ccccc21 | PIK3CG | enzyme activity, inhibitor, ADP detection | – | 0.00168 |
| CC(C)N(CCC(=O)c1ccc2ccccc2c1)Cc1ccccc1 | Retinal dehydrogenase 2 (ALDH1A2, Homo sapiens, UniProt O94788) | enzyme activity, inhibitor, fluorescence | 15 min, pH 7.5 | < 10 |
| Nc1ncnc2c1ncn2C1CCCO1 (stereo not drawn) | Inositol-tetrakisphosphate 1-kinase | enzyme activity, inhibitor | – | 1 |
| O=C(CCNC(=O)CNC(=O)CC(c1ccccc1)(c1ccccc1)c1ccccc1)NC[C@H]1CCCN(Cc2ccc(F)cc2)C1 | CHRM3 | ligand displacement, radioligand | cell membranes | 0.4 |
| NS(=O)(=O)c1ccc(-n2nc(C(=O)NN3C(=O)CCC3=O)cc2-c2ccccc2)cc1 | PTGS2 | enzyme activity, inhibitor | – | 3.63 |

| Structure (SMILES) | target | test | conditions | IC50 [µM] |
| --- | --- | --- | --- | --- |
| COc1cc(N=C2C(=O)Nc3ccccc32)cc(OC)c1 | PIK3CG | enzyme activity, inhibitor, ADP detection | – | 0.00786 |
| NS(=O)(=O)c1ccc(-n2nc(C(=O)NN=Cc3ccccc3O)cc2-c2ccccc2)cc1 | PTGS2 | enzyme activity, inhibitor | – | 1.55 |
| O=C1C(=Nc2ccccc2Br)c2ccccc2N1Cc1ccccc1 | PIK3CG | enzyme activity, inhibitor, ADP detection | – | 0.0076 |
| Nc1ncnc2c1cnn2C1CCCCC1 | Inositol-tetrakisphosphate 1-kinase | enzyme activity, inhibitor, ADP detection | – | 0.44 |
| O=C1C(=Nc2ccccc2I)c2ccccc2N1Cc1ccc([N+](=O)[O-])cc1 | PIK3CG | enzyme activity, inhibitor, ADP detection | – | 0.00152 |
| CN(C)C(=O)c1cc2cnc(Nc3cncc(-c4ccc5c(=O)cc(N6CCOCC6)oc5c4)c3)nc2n1C1CCCC1 | PIK3CG | enzyme activity, inhibitor, radiometric | – | 1.2 |
| Nc1ncnc2c1ncn2[C@@H]1O[C@H](CO)[C@@H](O)[C@@H]1F | Inositol-tetrakisphosphate 1-kinase | enzyme activity, inhibitor, ADP detection | – | 3.7 |
| CN(C)C(=O)c1cc2cnc(Nc3cc(C(F)(F)F)c(-c4ccc5c(=O)cc(N6CCOCC6)oc5c4)cn3)nc2n1C1CCCC1 | PIK3CG | enzyme activity, inhibitor, radiometric | – | > 10 |
| NS(=O)(=O)c1ccc(-n2nc(-c3nnc(CCl)o3)cc2-c2ccccc2)cc1 | PTGS2 | enzyme activity, inhibitor | – | 2.64 |
| O=C1C(=Nc2ccc(Cl)cc2Br)c2ccccc2N1Cc1ccc([N+](=O)[O-])cc1 | PIK3CG | enzyme activity, inhibitor, ADP detection | – | 0.00289 |
| COc1ccc(-c2oc3cc(Nc4ncc5cc(C(=O)N(C)C)n(C6CCCC6)c5n4)ccc3c(=O)c2F)cc1 | PIK3CG | enzyme activity, inhibitor, radiometric | – | > 10 |
| O=C1C(=Nc2ccc(Cl)cc2)c2ccccc2N1Cc1ccc([N+](=O)[O-])cc1 | PIK3CG | enzyme activity, inhibitor, ADP detection | – | 0.0012 |
| CN(C)C(=O)c1cc2cnc(Nc3ccc(-c4cccc5c(=O)cc(N6CCOCC6)oc45)cn3)nc2n1C1CCCC1 | PIK3CG | enzyme activity, inhibitor, radiometric | – | > 10 |
| Nc1ncnc2c1ncn2C1CCCC1 | Inositol-tetrakisphosphate 1-kinase | enzyme activity, inhibitor, ADP detection | – | 0.078 |
| CN(C)C(=O)c1cc2cnc(Nc3ccc4c(=O)cc(N5CCOCC5)oc4c3)nc2n1C1CCCC1 | PIK3CG | enzyme activity, inhibitor, radiometric | – | 0.461 |
| C=C(F)C(=O)N1CCN(c2nc(OC[C@@H]3CCCN3C)nc3c2CCN(c2cccc4cccc(Cl)c24)C3)C[C@@H]1CC#N | GTPase NRas (NRAS, Homo sapiens, UniProt P01111, C181S/C186S/G12C) | enzyme activity, inhibitor | – | 0.747 |
